Consider 1 sequence from ChEMBL document CHEMBL1687762, “Aerosol therapy with colistin methanesulfonate: a biopharmaceutical issue illustrated in rats” (Antimicrob Agents Chemother, 2010).

The subject of data set [1] is Rattus norvegicus. Put plainly: Cmax in Sprague-Dawley rat at 15 mg/kg administered via intratracheal nebulization. In kind it is ADME, organism-based. Also noted: dose 15 mg/kg, route endotracheal. Conditions: in vivo, inhaled_or_intranasal. Summed up: (§1)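 Male Sprague-Dawley rats (280–350 g) were fasted 12 h, with a femoral catheter implanted the day before. Under isoflurane, 100 µl of CMS at 50 mg/ml in 0.4% NaCl (15 mg/kg) was sprayed intratracheally with a MicroSprayer (n=5). Arterial plasma was sampled from 0 to 300 min. CMS (after sulfuric acid hydrolysis) and colistin were measured by LC-MS/MS. Noncompartmental analysis: trapezoidal AUC, terminal log-linear half-life.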

Data set [2] has as its system Rattus norvegicus. The data set can be described thus: Bioavailability in Sprague-Dawley rat at 15 mg/kg administered via intratracheal nebulization. Conditions: in vivo, inhaled_or_intranasal. The format is ADME, organism-based. Summed up: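 CMS bioavailability after intratracheal nebulization in rats (15 mg/kg) was taken as the mean CMS plasma AUC after nebulization divided by the mean CMS AUC after i.v. dosing at the same dose. It is reported as an average value.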

For data set [3], the system named is Rattus norvegicus. Put plainly: Half life in Sprague-Dawley rat assessed as Colistin level at 15 mg/kg, iv. In kind it is ADME, organism-based. Also noted: dose 15 mg/kg, route intravenous. Conditions: in vivo. Summed up: (§2)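 CMS in 0.9% NaCl, 15 mg/kg, was given as an i.v. bolus through a femoral vein catheter to fasted male Sprague-Dawley rats (n=6). Arterial plasma was drawn at 0–180 min. CMS (measured as colistin after acid hydrolysis) and colistin were quantified by LC-MS/MS. Individual noncompartmental analysis; Vss = dose × AUMC / AUC².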

In data set [4] the test system is Rattus norvegicus. Put plainly: AUC in Sprague-Dawley rat at 15 mg/kg, iv. The format is ADME, organism-based, Plasma. Also noted: dose 15 mg/kg, route intravenous. The note with it: in vivo. Summed up: as §2
Data set [5] deals with Rattus norvegicus. Put plainly: AUC in Sprague-Dawley rat assessed as Colistin level at 15 mg/kg administered via intratracheal nebulization. The note with it: in vivo, inhaled_or_intranasal. The format is ADME, organism-based, Plasma. Also noted: dose 15 mg/kg, route endotracheal. The method, boiled down: as §1
In data set [6] the test system is Rattus norvegicus. The data set can be described thus: AUC in Sprague-Dawley rat at 15 mg/kg administered via intratracheal nebulization. The format is ADME, organism-based, Plasma. Also noted: dose 15 mg/kg, route endotracheal. Conditions: in vivo, inhaled_or_intranasal. Summed up:
as §1

For data set [7], the system named is Rattus norvegicus. The data set can be described thus: Volume of distribution at steady state in Sprague-Dawley rat at 15 mg/kg, iv. In kind it is ADME, organism-based. Also noted: dose 15 mg/kg, route intravenous. Conditions: in vivo. Summed up:
as §2

For data set [8], the system named is Rattus norvegicus. The data set can be described thus: Half life in Sprague-Dawley rat assessed as Colistin level at 15 mg/kg administered via intratracheal nebulization. In kind it is ADME, organism-based. Also noted: dose 15 mg/kg, route endotracheal. Conditions: in vivo, inhaled_or_intranasal. Summed up: as §1
Data set [9] relates to Rattus norvegicus. Put plainly: AUC in Sprague-Dawley rat assessed as Colistin level at 15 mg/kg, iv. In kind it is ADME, organism-based, Plasma. Also noted: dose 15 mg/kg, route intravenous. Conditions: in vivo. The method, boiled down: as §2
Data set [10] concerns Rattus norvegicus. The data set can be described thus: Half life in Sprague-Dawley rat at 15 mg/kg, iv. The format is ADME, organism-based. Also noted: dose 15 mg/kg, route intravenous. The note with it: in vivo. Summed up:
as §2

The test system of data set [11] is Rattus norvegicus. The data set can be described thus: Half life in Sprague-Dawley rat at 15 mg/kg administered via intratracheal nebulization. The note with it: in vivo, inhaled_or_intranasal. Also noted: dose 15 mg/kg, route endotracheal. The format is ADME, organism-based. The method, boiled down:
as §1

With COLISTIMETHATE SODIUM, the Cmax (as a rule, the peak of the concentration-time curve) in data set [1] was found to be 5.6 µg/mL. The sequence also displayed a F in [2] of 70%. The t1/2 in [3] is 35.5 min; in [8], 63.6 min; in [10] it was 22 min; in data set [11], 21 min. Further, the AUC (commonly concentration integrated over time) in data set [4] was 1079 µg·min/mL; in data set [5] it was 607 µg·min/mL; in data set [6], 756 µg·min/mL; in data set [9], 160 µg·min/mL. Besides, the Vdss (as a rule, a proportionality between amount in the body and measured concentration, not a real space) in data set [7] was 330 mL/kg.
